The record followed here is ChEMBL document CHEMBL1144743, “Identification of prostaglandin D2 receptor antagonists based on a tetrahydropyridoindole scaffold” (Bioorg Med Chem Lett, 2008).

Each structure is given as a SMILES string.

For one series, the target named is T1, Thromboxane A2 receptor (Homo sapiens, UniProt P21731).
T1 sequence (P21731 whole entry): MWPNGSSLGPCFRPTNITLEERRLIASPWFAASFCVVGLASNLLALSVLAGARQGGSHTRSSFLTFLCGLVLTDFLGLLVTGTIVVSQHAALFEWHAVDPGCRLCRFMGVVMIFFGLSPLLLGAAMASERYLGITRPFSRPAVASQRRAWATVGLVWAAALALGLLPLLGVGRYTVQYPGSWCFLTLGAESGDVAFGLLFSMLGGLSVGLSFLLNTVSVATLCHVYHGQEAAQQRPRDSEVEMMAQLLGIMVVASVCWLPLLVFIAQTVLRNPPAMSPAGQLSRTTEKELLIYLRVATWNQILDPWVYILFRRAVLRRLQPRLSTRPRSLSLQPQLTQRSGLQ
Put plainly: Binding affinity to human recombinant TP receptor by radioligand competition binding assay. An outline of the steps: (§1)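 Radioligand competition binding on recombinant human receptors, DP1 or thromboxane TP receptor; Ki values reported.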
(In general: Loss of bound radioactivity is the signal in a displacement assay; it reports binding, not function.)

Series [1] can be described thus: Binding affinity to human recombinant PGD2 receptor subtype 1 by radioligand competition binding assay. An outline of the steps: as §1
The nature of series [2]: Antagonist activity at PGD2 subtype 1 in human platelet rich plasma assessed as inhibition of PGD2-induced accumulation of cAMP. In kind it is functional. An outline of the steps:
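Blood from normal human volunteers; PRP prepared by centrifugation at 150g for 15 min. IBMX added (2 mM final) to block cAMP degradation. PRP samples preincubated 10 min at 37 °C with increasing compound concentrations in DMSO before PGD2 challenge. Reaction stopped with ethanol to lyse cells and extract cAMP. IC50 reported.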

A short description of series [3]: Bioavailability in rat. In kind it is ADME, organism-based. Conditions: in vivo.
Series [4] is described as follows: Half life in rat. In kind it is ADME, organism-based. Conditions: in vivo.
Series [5] concerns the target T2, Prostaglandin E2 receptor EP3 subtype (Homo sapiens, UniProt P43115).
T2 sequence (P43115 whole entry): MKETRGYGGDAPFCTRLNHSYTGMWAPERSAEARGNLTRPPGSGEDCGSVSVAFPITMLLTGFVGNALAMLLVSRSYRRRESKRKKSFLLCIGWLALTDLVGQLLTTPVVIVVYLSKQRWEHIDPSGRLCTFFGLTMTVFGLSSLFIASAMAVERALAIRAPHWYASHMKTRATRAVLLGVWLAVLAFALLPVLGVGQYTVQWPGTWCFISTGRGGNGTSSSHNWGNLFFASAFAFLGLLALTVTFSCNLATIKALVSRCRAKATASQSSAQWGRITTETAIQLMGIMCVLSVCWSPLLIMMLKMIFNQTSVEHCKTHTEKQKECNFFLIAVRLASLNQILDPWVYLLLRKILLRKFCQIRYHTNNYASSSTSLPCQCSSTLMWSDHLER
The series is described as follows: Binding affinity to EP3 receptor.

The target in series [6] is T3, Prostaglandin E2 receptor EP1 subtype (Homo sapiens, UniProt P34995).
T3 sequence (P34995 whole entry): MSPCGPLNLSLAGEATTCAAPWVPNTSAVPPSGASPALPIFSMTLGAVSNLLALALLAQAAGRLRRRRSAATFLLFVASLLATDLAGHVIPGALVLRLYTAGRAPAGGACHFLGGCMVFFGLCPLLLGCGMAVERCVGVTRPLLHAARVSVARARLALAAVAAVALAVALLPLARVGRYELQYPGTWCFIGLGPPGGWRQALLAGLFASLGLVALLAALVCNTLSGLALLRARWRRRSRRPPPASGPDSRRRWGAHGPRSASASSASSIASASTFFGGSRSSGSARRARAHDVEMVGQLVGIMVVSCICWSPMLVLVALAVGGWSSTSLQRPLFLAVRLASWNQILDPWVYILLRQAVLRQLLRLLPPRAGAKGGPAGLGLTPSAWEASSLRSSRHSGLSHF
Put plainly: Binding affinity to EP1 receptor.

Series [7] concerns the target Prostaglandin E2 receptor EP2 subtype (Homo sapiens, UniProt P43116). The series is described as follows: Binding affinity to EP2 receptor.
Series [8] addresses Prostaglandin F2-alpha receptor (Homo sapiens, UniProt P43088). Put plainly: Binding affinity to FP receptor.
Another series concerns the target Prostacyclin receptor (Homo sapiens, UniProt P43119). Put plainly: Binding affinity to IP receptor.
Series [9] concerns the target Prostaglandin E2 receptor EP4 subtype (Homo sapiens, UniProt P35408). Put plainly: Binding affinity to EP4 receptor.
The target in series [10] is T4, Prostaglandin D2 receptor 2 (Homo sapiens, UniProt Q9Y5Y4).
T4 sequence (Q9Y5Y4 whole entry): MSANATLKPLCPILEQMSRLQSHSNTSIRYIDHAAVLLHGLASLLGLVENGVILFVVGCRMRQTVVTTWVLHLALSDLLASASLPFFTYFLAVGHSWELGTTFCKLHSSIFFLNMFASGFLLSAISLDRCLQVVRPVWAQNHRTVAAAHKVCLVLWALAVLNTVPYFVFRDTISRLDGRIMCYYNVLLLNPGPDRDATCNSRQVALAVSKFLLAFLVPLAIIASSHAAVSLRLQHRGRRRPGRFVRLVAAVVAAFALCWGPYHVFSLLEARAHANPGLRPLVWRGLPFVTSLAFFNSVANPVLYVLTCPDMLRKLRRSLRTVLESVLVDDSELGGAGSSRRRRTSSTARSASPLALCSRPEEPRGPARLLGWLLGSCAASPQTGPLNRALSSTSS
The series is described as follows: Binding affinity to CRTH2 receptor.

Chain of Prostacyclin receptor (P43119 whole entry): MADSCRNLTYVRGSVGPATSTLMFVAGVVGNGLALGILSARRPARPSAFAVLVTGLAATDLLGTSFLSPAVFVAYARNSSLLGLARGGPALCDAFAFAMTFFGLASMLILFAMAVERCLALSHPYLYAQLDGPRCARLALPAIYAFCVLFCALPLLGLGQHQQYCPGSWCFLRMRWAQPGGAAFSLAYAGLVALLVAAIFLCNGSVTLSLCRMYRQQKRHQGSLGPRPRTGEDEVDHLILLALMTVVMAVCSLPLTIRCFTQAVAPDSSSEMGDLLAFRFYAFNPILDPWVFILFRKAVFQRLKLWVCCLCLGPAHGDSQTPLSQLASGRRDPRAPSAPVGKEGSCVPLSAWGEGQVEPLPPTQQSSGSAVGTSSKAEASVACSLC
Chain of Prostaglandin E2 receptor EP4 subtype (P35408 whole entry): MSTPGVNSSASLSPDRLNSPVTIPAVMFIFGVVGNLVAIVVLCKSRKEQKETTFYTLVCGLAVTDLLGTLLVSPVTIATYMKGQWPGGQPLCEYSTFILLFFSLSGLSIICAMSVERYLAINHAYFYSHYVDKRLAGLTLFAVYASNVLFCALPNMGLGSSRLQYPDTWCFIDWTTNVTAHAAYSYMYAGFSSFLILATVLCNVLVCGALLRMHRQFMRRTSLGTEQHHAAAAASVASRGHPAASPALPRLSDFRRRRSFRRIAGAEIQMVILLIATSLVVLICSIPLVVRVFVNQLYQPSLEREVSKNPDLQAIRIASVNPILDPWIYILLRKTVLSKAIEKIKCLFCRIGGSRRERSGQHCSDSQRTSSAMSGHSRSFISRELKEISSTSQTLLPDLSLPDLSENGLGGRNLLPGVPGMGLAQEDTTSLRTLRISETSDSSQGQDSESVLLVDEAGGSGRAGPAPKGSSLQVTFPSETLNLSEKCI
Chain of Prostaglandin F2-alpha receptor (P43088 whole entry): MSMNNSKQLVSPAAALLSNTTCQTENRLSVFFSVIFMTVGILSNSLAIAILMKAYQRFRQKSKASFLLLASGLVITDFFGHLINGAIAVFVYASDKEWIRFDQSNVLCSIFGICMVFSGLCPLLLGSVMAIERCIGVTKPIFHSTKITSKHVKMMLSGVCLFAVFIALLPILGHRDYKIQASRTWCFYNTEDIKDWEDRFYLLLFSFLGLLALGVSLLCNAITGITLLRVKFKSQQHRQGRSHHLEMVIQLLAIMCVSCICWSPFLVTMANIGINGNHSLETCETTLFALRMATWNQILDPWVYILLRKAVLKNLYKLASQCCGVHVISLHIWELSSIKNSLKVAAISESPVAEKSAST
Chain of Prostaglandin E2 receptor EP2 subtype (P43116 whole entry): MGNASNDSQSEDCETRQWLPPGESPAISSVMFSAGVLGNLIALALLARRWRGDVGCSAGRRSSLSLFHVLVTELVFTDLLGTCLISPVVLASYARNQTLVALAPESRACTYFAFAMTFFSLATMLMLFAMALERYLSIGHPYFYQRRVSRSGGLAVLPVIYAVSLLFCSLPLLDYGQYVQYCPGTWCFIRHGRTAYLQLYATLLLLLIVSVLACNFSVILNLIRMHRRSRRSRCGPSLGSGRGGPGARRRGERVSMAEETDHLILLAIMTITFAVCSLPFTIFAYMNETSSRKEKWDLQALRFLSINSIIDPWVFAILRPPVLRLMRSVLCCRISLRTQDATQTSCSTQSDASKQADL

One may read the Ki as a measure of affinity in units of concentration, obtained from inhibition or displacement. In general, IC50 refers to the concentration that inhibits the measured activity by half. As for `CS(=O)(=O)c1cc(F)cc2c1c(Sc1ccc(Cl)cc1F)c1n2CCC1CC(=O)O` (stereo not given), the inhibitory constant (Ki) is 198 nM on Thromboxane A2 receptor and 3.5 nM in [1]. Besides, the IC50 in series [2] was 32.1 nM.

For the molecule `CCC(CC)c1cc(F)cc2c1c(Sc1ccc(Cl)cc1)c1n2CCC1CC(=O)O` (stereo not given), the inhibition constant Ki on Thromboxane A2 receptor is 363 nM; in series [1] it was 8.1 nM. Moreover, the half-maximal inhibitory concentration (IC50) in [2] stood at 21.6 nM.

As to `O=C(O)CC1CCn2c1c(Sc1ccc(Cl)cc1)c1c(Br)cc(F)cc12` (stereo not given), the results for the inhibition constant (Ki) (at Thromboxane A2 receptor; in [1]) were 17 nM and 7.7 nM, respectively.

In the case of `CC(C)C(O)c1cc(F)cc2c1c(Sc1ccc(Cl)cc1)c1n2CCC1CC(=O)O` (stereo not given), the Ki on Thromboxane A2 receptor was found to be 484 nM; in series [1] it was 7.9 nM. Also, the 50% inhibitory concentration (IC50) in series [2] was determined as 509 nM.

Take `CC(O)c1cc(F)cc2c1c(Sc1ccc(Cl)cc1)c1n2CCC1CC(=O)O` (stereo not given): the inhibitory constant (Ki) on Thromboxane A2 receptor was 273 nM; in [1], 2.5 nM. Further, the IC50 in series [2] came to 56 nM.

`CS(=O)(=O)c1cc(F)cc2c1c(-c1cccc(-c3ccccc3)c1)c1n2CCC1CC(=O)O` (stereo not given): the Ki at Thromboxane A2 receptor turned out to be 310 nM; in series [1] it was 1.7 nM. Further, the IC50 in series [2] came to 31.6 nM.

With `CCS(=O)(=O)c1cc(F)cc2c1c(Sc1ccc(Cl)cc1)c1n2CCC1CC(=O)O` (stereo not given), the values for the Ki (on Thromboxane A2 receptor; in [1]) were 250 nM and 2.3 nM, respectively. Moreover, the IC50 in [2] came out at 34 nM.

For `CS(=O)(=O)c1cc(F)cc2c1c(C(=O)c1ccc(Cl)cc1)c1n2CCC1CC(=O)O` (stereo not given), the Ki at Thromboxane A2 receptor turned out to be 6970 nM; in [1], 6.9 nM.

In the case of `CC(=O)c1cc(F)cc2c1c(Sc1ccc(Cl)cc1)c1n2CCC1CC(=O)O` (stereo not given), the figures for the Ki (on Thromboxane A2 receptor; in series [1]) were 674 nM and 3.6 nM, respectively. Besides, the half-inhibitory concentration (IC50) in [2] came out at 101 nM.

In the case of `CS(=O)(=O)c1cc(F)cc2c1c(Cc1ccc(Cl)cc1)c1n2CCC1CC(=O)O` (stereo not given), the results for the inhibition constant (Ki) (at Thromboxane A2 receptor; in series [1]) were 11.7 nM and 0.5 nM, respectively. For the same molecule, the IC50 in series [2] was determined as 4.7 nM.

Turning to `CSC(C)c1cc(F)cc2c1c(Sc1ccc(Cl)cc1)c1n2CCC1CC(=O)O` (stereo not given), the inhibition constant (Ki) was determined as 27.5 nM on Thromboxane A2 receptor and 1.6 nM in [1]. For the same molecule, in series [2], the 50% inhibitory concentration (IC50) is 4.1 nM.

Regarding `CS(=O)(=O)c1cc(F)cc2c1c(Sc1ccc(Cl)cc1)c1n2CCC1CC(=O)O` (stereo not given), the Ki on Thromboxane A2 receptor turned out to be 226 nM; in series [1] it was 1.3 nM. Besides, in series [2], the concentration for half-maximal inhibition (IC50) came to 10.4 nM.

As for `O=C(O)CC1CCn2c1c(Sc1ccc(Cl)cc1)c1ccc(F)cc12` (stereo not given), the inhibition constant (Ki) at Thromboxane A2 receptor amounted to 17 nM; in series [1] it was 132 nM.

Regarding `CC(c1ccc(Cl)cc1)c1c2n(c3cc(F)cc(S(C)(=O)=O)c13)CCC2CC(=O)O` (stereo not given), the inhibition constant (Ki) at Thromboxane A2 receptor came out at 3190 nM; in series [1] it was 14.7 nM.

As for `CS(=O)(=O)c1cc(F)cc2c1c(Sc1ccc(C(F)(F)F)cc1)c1n2CCC1CC(=O)O` (stereo not given), the Ki at Thromboxane A2 receptor worked out at 286 nM; in series [1] it was 1.8 nM. Further, in [2], the IC50 was found to be 29.2 nM.

As to `CS(=O)(=O)c1cc(F)cc2c1c(CCc1ccc(Cl)cc1)c1n2CCC1CC(=O)O` (stereo not given), the Ki at Thromboxane A2 receptor was 219 nM; in [1] it was 18.9 nM.

With `CS(=O)(=O)c1cc(F)cc2c1c(Sc1ccc3ccccc3c1)c1n2CCC1CC(=O)O` (stereo not given), the inhibition constant (Ki) stood at 583 nM on Thromboxane A2 receptor and 1.2 nM in series [1]. Besides, the half-inhibitory concentration (IC50) in [2] was found to be 40 nM.

As a reminder, the bioavailability is the share of a dose that reaches the circulation, judged against a reference dose that is usually intravenous. Usually half-life stands for the time in which the quantity being followed falls by half. Consider `CS(=O)(=O)c1cc(F)cc2c1c(C(=O)c1ccc(Cl)cc1)c1n2CCCC1CC(=O)O` (stereo not given), for which the Ki turned out to be 513 nM at Thromboxane A2 receptor and 3 nM in series [1]. This molecule yielded a bioavailability in [3] of 100%. Further, the half-life in series [4] is 4.4 h. Further, in series [2], the IC50 is 4.6 nM.

As to `CCC(OC)c1cc(F)cc2c1c(Sc1ccc(Cl)cc1)c1n2CCC1CC(=O)O` (stereo not given), the Ki is 200 nM on Thromboxane A2 receptor and 1.1 nM in [1]. Moreover, the 50% inhibitory concentration (IC50) in series [2] was 6.7 nM.

With `CC(C)c1cc(F)cc2c1c(Sc1ccc(Cl)cc1)c1n2CCC1CC(=O)O` (stereo not given), the inhibition constant (Ki) was found to be 46 nM at Thromboxane A2 receptor and 2.4 nM in series [1]. Moreover, in [2], the IC50 is 8.6 nM.

As for `CS(=O)(=O)c1cc(F)cc2c1c(C(=O)c1ccc(Cl)cc1)c1n2CCCCC1CC(=O)O` (stereo not given), the figures for the Ki (on Thromboxane A2 receptor; in series [1]) were 675 nM and 1.4 nM, respectively. For the same molecule, in series [2], the half-inhibitory concentration (IC50) came to 5.2 nM.

Regarding `CS(=O)(=O)c1cc(F)cc2c1c(C(=O)c1ccc(Cl)cc1)c1n2CCC[C@H]1CC(=O)O`, the inhibition constant (Ki) in [5] was above 21400 nM; in [6], 2170 nM; in series [7], above 29200 nM; on Thromboxane A2 receptor, 7150 nM; in series [1] it was 36 nM; in series [8], above 24800 nM. Besides, the Ki on Prostacyclin receptor is above 22500 nM; in series [9], above 16100 nM.

As to `O=C(O)CC1CCn2c1c(Sc1ccc(Cl)cc1)c1c(C3CC3)cc(F)cc12` (stereo not given), the Ki on Thromboxane A2 receptor is 136 nM; in series [1] it was 5.7 nM.

Regarding `CS(=O)(=O)c1cc(F)cc2c1c(C(=O)c1ccc(Cl)cc1)c1n2CCC[C@@H]1CC(=O)O`, the Ki in series [5] stood at 5060 nM; in series [6] it was 142 nM; in [7], 3400 nM; at Thromboxane A2 receptor, 168 nM; in series [10], 19200 nM; in [1], 1 nM. Further, the values for the Ki (in series [8]; at Prostacyclin receptor; in [9]) were 21100 nM, above 21200 nM and above 16500 nM, respectively. Besides, in series [2], the IC50 was determined as 4.6 nM.
